Measurements from ChEMBL document CHEMBL1156252, “Sigma-1 ligands: Tic-hydantoin as a key pharmacophore” (Eur J Med Chem, 2010).

Columns and labels:
[1] = molecular target: Sigma-1 receptor (Homo sapiens, Jurkat); assay: Displacement of [3H](+)-pentazocine from sigma 1 receptor in human Jurkat cells by scintillation counting
[2] = Displacement of [3H]DTG […] from sigma 2 receptor in rat cerebral cortex after 120 mins; assay type: tissue-based
How it was run: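 Rat cerebral cortex membranes incubated with […] (5 nM) plus (+)-pentazocine (300 nM) to mask σ1 sites, with a concentration range of test compound, 2 h at 22 °C in 5 mM Tris/HCl pH 7.4. […] Bound ligand was collected by GF/B filtration, washed with ice-cold saline and counted by liquid scintillation.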

Structure (SMILES)	IC50 [1] [µM]	IC50 [2] [µM]
CN(CCCn1c(=O)[nH]c2ccc(Cl)cc2c1=O)Cc1ccccc1	> 0.2	
CN(CCCn1c(=O)[nH]c2ccc(I)cc2c1=O)Cc1ccccc1	0.103	
CN(CCCN1C(=O)c2cccnc2C1=O)Cc1ccccc1	> 0.2	
CN(CCCN1C(=O)c2ccncc2C1=O)Cc1ccccc1	> 0.2	

Other lines, results leading:

IC50 [1] [µM]	IC50 [2] [µM]	Structure (SMILES)
> 0.2		CN(CCCN1C(=O)[C@H](Cc2ccccc2)N(C)C1=O)Cc1ccccc1
	> 0.5	CN(CCCN1C(=O)[C@@H]2Cc3ccccc3CN2C1=O)Cc1ccccc1
0.057		CN(CCCN1C(=O)[C@H]2Cc3ccccc3C[C@H]2C1=O)Cc1ccccc1
0.116		CN(CCCn1c(=O)[nH]c2ccccc2c1=O)Cc1ccccc1
0.0045		CN(CCCN1C(=O)C2Cc3ccccc3CN2C1=S)Cc1ccccc1 (centres undefined)
